# Experimental data reported in ChEMBL document CHEMBL3758106, “Antitumor Activity of Americanin A Isolated from the Seeds of Phytolacca americana by Regulating the ATM/ATR Signaling Pathway and the Skp2-p27 Axis in Human Colon Cancer Cells” (J Nat Prod, 2015).
# pIC50: −log10 of the molar value. Active and inactive are the calls of the source. The rule behind the calls is not given here.
# Key:
# HCT-116 [1] = assay: Induction of cell cycle arrest in human HCT116 cells assessed as accumulation at sub-G1 phase at 15 uM after 48 hrs by propidium iodide staining-based flow cytometric analysis in presence of RNase A (reference value: 6.5%); format: functional
# HCT-116 [2] = assay: Induction of cell cycle arrest in human HCT116 cells assessed as accumulation at G2/M phase at 30 uM after 48 hrs by propidium iodide staining-based flow cytometric analysis in presence of RNase A (reference value: 19.7%); format: functional
# HCT-116 [3] = assay: Induction of apoptosis in human HCT116 cells assessed as dead cells at 7.5 uM after 48 hrs by annexin V-FITC/propidium iodide staining-based flow cytometric analysis (reference value: 2%); format: functional
# HCT-116 [4] = assay: Induction of apoptosis in human HCT116 cells assessed as early apoptotic cells at 15 uM after 48 hrs by annexin V-FITC/propidium iodide staining-based flow cytometric analysis (reference value: 1.6%); format: functional
# HCT-116 [5] = assay: Induction of apoptosis in human HCT116 cells assessed as late apoptotic cells at 30 uM after 48 hrs by annexin V-FITC/propidium iodide staining-based flow cytometric analysis (reference value: 5.2%); format: functional
# HCT-116 [6] = assay: Induction of reactive oxygen species in human HCT116 cells at 7.5 uM after 48 hrs by DCFH-DA staining-based flow cytometric analysis (reference value: 5.1%); format: functional
# HCT-116 [7] = assay: Induction of apoptosis in human HCT116 cells assessed as cleaved caspase 3 level at 30 uM up to 24 hrs by Western blot analysis; format: functional, cell-based
# HCT-116 [8] = assay: Induction of apoptosis in human HCT116 cells assessed as cleaved caspase 8 level at 30 uM up to 24 hrs by Western blot analysis; format: functional, cell-based
# [9] = Antitumor activity against human HCT116 cells xenografted in nude mouse assessed as tumor growth inhibition at 5 mg/kg, ip administered 3 times per week measured on day 41; format: functional; settings: HCT-116, ip, 984 h, read-out: TGI
# Procedure, shortened: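 Nude mice given 2 × 10^6 HCT116 cells subcutaneously in flank; at ~120 mm3 randomised, six per group; ip dosing in 200 μL, test agent 5 or 10 mg/kg three times weekly, irinotecan 10 mg/kg once weekly; tumour volume measured twice weekly to day 41; body weight tracked for toxicity.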
# Mus musculus [10] = assay: Toxicity in nude mouse assessed as change in body weight at 5 to 10 mg/kg, ip administered 3 times per week measured on day 41; format: organism-based; settings: in vivo
# Procedure, shortened: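 Nude mice implanted s.c. in the flank with 2 × 10^6 HCT116 cells. Once tumors reached about 120 mm3, mice were randomized, six per group, to vehicle or compound at 5 or 10 mg/kg ip (200 μL) three times weekly; irinotecan 10 mg/kg ip once weekly as reference. Body weight recorded twice weekly to assess toxicity; study ended day 41.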
# HCT-116 [11] = assay: Induction of cell cycle arrest in human HCT116 cells assessed as accumulation at G2/M phase at 15 uM after 24 hrs by propidium iodide staining-based flow cytometric analysis in presence of RNase A (reference value: 20.6%); format: functional
# [12] = Downregulation of CDK2 expression in human HCT116 cells at 7.5 to 30 uM after 24 hrs by Western blot analysis; format: functional, cell-based; settings: HCT-116
# Procedure, shortened: (§1)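 HCT116 cells exposed 24 h in complete medium; lysed in RIPA buffer (pH 8.0), protein by BCA, equal loads run on 8–13% SDS-PAGE, PVDF transfer, blocked in 5% BSA/TBST, primary antibodies overnight at 4 °C, HRP secondaries 2 h RT, ECL detection; β-actin as loading control.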
# [13] = Downregulation of cdc2 expression in human HCT116 cells at 7.5 to 30 uM after 24 hrs by Western blot analysis; format: functional, cell-based; settings: HCT-116; procedure, shortened: as §1
# [14] = Antiproliferative activity against human HCT116 cells assessed as cell viability after 24 hrs by SRB assay; format: functional, cell-based; settings: HCT-116, 24 h
# Procedure, shortened: (§2)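 HCT116 cells in 96-well plates exposed 24, 48 or 72 h; TCA fixation, 0.4% SRB staining, dye solubilised in 10 mM Tris pH 10.0, absorbance at 515 nm; viability relative to solvent-treated control.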
# [15] = Antiproliferative activity against human HCT116 cells assessed as cell viability after 48 hrs by SRB assay; format: functional, cell-based; settings: HCT-116, 48 h; procedure, shortened: as §2
# [16] = Upregulation of phosphorylated H2A.X expression at Ser139 in human HCT116 cells at 7.5 to 30 uM after 24 hrs by Western blot analysis; format: functional, cell-based; settings: HCT-116
# [17] = Downregulation of phosphorylated ATM expression in human HCT116 cells at 30 uM after 1 hr by Western blot analysis; format: functional, cell-based; settings: HCT-116, TDE = time-dependent effect
# Procedure, shortened: (§3)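 HCT116 cells exposed for 1 h in complete medium; RIPA lysates quantified by BCA, equal protein separated on 8–13% SDS-PAGE, transferred to PVDF, probed with primary antibodies overnight at 4 °C and HRP secondaries, chemiluminescence read-out.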
# [18] = Downregulation of ATR expression in human HCT116 cells at 30 uM after 1 hr by Western blot analysis; format: functional, cell-based; settings: HCT-116, TDE = time-dependent effect; procedure, shortened: as §3
# [19] = target: Serine-protein kinase ATM/ATR (Homo sapiens) (UniProt Q13315+Q13535); assay: Activation of ATM/ATR in human HCT116 cells assessed as increase in Chk1 phosphorylation at S345 at 7.5 to 30 uM after 24 hrs by Western blot analysis; format: cell-based; settings: HCT-116; procedure, shortened: as §1
# [20] = Upregulation of MDM2 expression in p53-null human HCT116 cells at 7.5 to 30 uM after 24 hrs by Western blot analysis; format: functional, cell-based; settings: HCT-116
# HCT-116 [21] = assay: Increase in p27 expression in human HCT116 cells after 24 hrs by western blot analysis; format: functional, cell-based; procedure, shortened: as §1
# [22] = Decrease in Skp1 expression in human HCT116 cells at 7.5 to 30 uM after 24 hrs by western blot analysis; format: functional, cell-based; settings: HCT-116; procedure, shortened: as §1
# HCT-116 [23] = assay: Induction of cell cycle arrest in human HCT116 cells assessed as accumulation at G2/M phase at 7.5 uM after 48 hrs by propidium iodide staining-based flow cytometric analysis in presence of RNase A (reference value: 19.7%); format: functional
# K562 = assay: Antiproliferative activity against human K562 cells after 24 to 72 hrs by SRB assay; format: functional, cell-based
# Procedure, shortened: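 Cells grown in 96-well plates (RPMI 1640; MRC-5 in MEM, 10% FBS, antibiotics) with compound […]; fixed in 10% TCA 30 min at 4 °C, stained 0.4% SRB in 1% acetic acid 1 h, dye dissolved in 10 mM Tris pH 10.0, A515 read; viability as % of solvent control, IC50 by nonlinear regression; mean of three independent experiments.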
# Mus musculus [24] = assay: Downregulation of Skp2 in human HCT116 cells xenografted in nude mouse at 5 to 10 mg/kg, ip administered 3 times per week measured on day 41 by […]; format: functional, organism-based; settings: HCT-116
# Procedure, shortened: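 Formalin-fixed, paraffin-embedded xenograft sections (mice dosed ip three times weekly) probed with antibodies, detected by LSAB/HRP, counterstained with H&E, imaged by inverted phase-contrast microscopy.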
# HCT-116 [25] = assay: Induction of apoptosis in human HCT116 cells assessed as cleaved PARP level at 30 uM up to 48 hrs by Western blot analysis in presence of NAC
structure (smiles),measurement,setting,value
O=C/C=C/c1ccc2c(c1)O[C@@H](CO)[C@H](c1ccc(O)c(O)c1)O2 [AMERICANIN A],Activity,HCT-116 [1],37.9%
same,Activity,HCT-116 [2],19%
same,Activity,HCT-116 [3],2%
same,Activity,HCT-116 [4],12.2%
same,Activity,HCT-116 [5],18.9%
same,Activity,HCT-116 [6],5.2%
same,Activity,HCT-116 [7],Active
same,Activity,HCT-116 [8],Active
same,inhibition in vivo at 5 mg/kg,[9],45%
same,Activity,Mus musculus [10],Non-toxic
same,Activity,HCT-116 [11],31.8%
same,Activity,[12],Active
same,Activity,[13],Active
same,pIC50,[14],4.62
same,pIC50,[15],5.02
same,Activity,[16],Active
same,Activity,[17],tde
same,Activity,[18],tde
same,Activity,[19],Dose-dependent effect
same,Activity,[20],Active
same,Activity,HCT-116 [21],Dose-dependent effect
same,Activity,[22],Active
same,Activity,HCT-116 [23],19%
same,pIC50,K562,4.89
same,Activity,Mus musculus [24],Active
same,Activity,HCT-116 [25],inactive
